Legend:
CEM-SS = assay: Cytotoxicity against human CEM-SS cells assessed as cell growth inhibition; type: cell-based
Method in brief: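 CEM-SS cells were exposed to compounds at concentrations up to 50 μM, and cytotoxicity was scored as cell growth inhibition.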

[1] = molecular target: Human immunodeficiency virus type 1 reverse transcriptase (Human immunodeficiency virus 1, UniProt Q72547); assay: Inhibition of human immunodeficiency virus-1 reverse transcriptase associated RNase H activity using 18-nucleotide 3,-fluorescein-labeled RNA substrate by fluorescence resonance energy transfer assay
Method in brief: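 Inhibition of HIV RT-associated RNase H activity was measured by a previously described method, with β-thujaplicinol as positive control and IC50 as the readout.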

[2] = tested on: Human immunodeficiency virus 1; assay: Antiviral activity against HIV1 infected in human H9 cells assessed as protection against virus-induced cytopathic effect by tetrazolium reduction based colorimetric technique; type: functional, organism-based
Method in brief: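 HIV cytopathicity assay run by a previously reported protocol. Compounds tested at up to 50 μM, with dideoxycytidine as positive control.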

IC50 [1] | EC50 ([2]; h9) | EC50 ([2]; Human immunodeficiency virus 1, H9, read-out: EC50) | SMILES | IC50 (CEM-SS)
34 µM | Not Active | – | C=C(C)[C@@H]1CCc2cc(O[C@@H]3O[C@H](COC(=O)CC(C)(O)CC(=O)O)[C@@H](O)[C@H](O)[C@H]3O)c(=O)cc(C)c2C1 (stereo partly specified) | > 50 µM
0.26 µM | Not Active | – | CC(C)c1ccc(O)c(=O)c(O)c1 [BETA-THUJAPLICINOL] | 2.3 µM
– | – | 0.079 µM | Nc1ccn([C@H]2CC[C@@H](CO)O2)c(=O)n1 [ZALCITABINE] | 61 µM
> 50 µM | Not Active | – | Cc1cc(=O)c(O[C@@H]2O[C@H](COC(=O)CC(C)(O)CC(=O)O)[C@@H](O)[C@H](O)[C@H]2O)cc2c1C[C@H](C(C)(C)O)CC2 (stereo partly specified) | > 50 µM

Reference: ChEMBL document CHEMBL3425428, “Sesquiterpenoid tropolone glycosides from Liriosma ovata” (J Nat Prod, 2015)
